The source made the active and inactive calls. The calls are words filed in the database; no cut-off is given here.
What was measured:
[1] = test system: Hepatitis C virus; test: Antiviral activity against HCV genotype 1b infected in Huh7/Rep-Feo1b cells assessed as inhibition of viral replication at 50 uM after 42 hrs by MTS assay relative to control; assay type: functional, Hepacivirus hominis; conditions: Huh-7, 42 h
In short: (§1)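 Replicon reporter cells (Huh7/Rep-Feo1b or Huh7.5-FGR-JC1-Rluc2A) grown in DMEM with 10% fetal calf serum and 0.5 mg/mL G418 at 37°C, 5% CO2. Seeded at 1x10^4 per well, compound added 8 h after seeding at 50 µM for 42 h. Luciferase signal expressed relative to equivalent DMSO-treated controls. Average of three independent experiments.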

[2] = Cytotoxicity against human Huh7.5 cells assessed as cell viability after 42 hrs by MTS assay; assay type: cell-based, Huh-7
In short: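 CC50 measured in parental Huh7.5 cells using the colorimetric MTS assay, with equal amounts of DMSO as control. Mean of three independent experiments with standard deviation.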

[3] = test system: Hepacivirus hominis; test: Inhibition of HCV NS5B RNA dependent RNA polymerase using UTP/[alpha-32P]UTP as substrate at 50 uM after 1 hr by liquid scintillation counter analysis
[4] = test system: Hepatitis C virus; test: Antiviral activity against HCV genotype 2a infected in Huh7.5 FGR-JC1-Rluc2A cells assessed as inhibition of viral replication at 50 uM after 42 hrs by MTS assay relative to control; assay type: functional; conditions: Hepacivirus hominis, Huh7.5, 42 h, in the assay text read “Renilla luciferase reporter assay” for “MTS assay”; in short: as §1
[5] = Cytotoxicity against human HuH7 cells assessed as inhibition of cell proliferation after 72 hrs by sulforhodamine B assay; assay type: functional, cell-based, Huh-7
In short: (§2)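 Liver cancer cells grown in DMEM or RPMI with 10% FCS, 2 mM L-glutamine and penicillin/streptomycin at 37°C, 5% CO2. Plated at 1000-3000 cells per well for 24 h, then exposed to 2.5–40 µM for 72 h. Cells TCA-fixed, stained with 0.4% sulforhodamine B in 1% acetic acid, dye solubilized in 10 mM Tris base, absorbance read at 515 nm. Normalized to DMSO, triplicate.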

[6] = test system: Huh-7; test: Induction of apoptosis in human HuH7 cells assessed as DNA fragmentation at IC50 after 72 hrs by hoechst 33258 staining based fluorescence microscopy; assay type: functional, cell-based
[7] = test system: Huh-7; test: Induction of apoptosis in human HuH7 cells assessed as nuclear condensation at IC50 after 72 hrs by hoechst 33258 staining based fluorescence microscopy; assay type: functional, cell-based
[8] = Cytotoxicity against human SNU475 cells assessed as inhibition of cell proliferation after 72 hrs by sulforhodamine B assay; assay type: functional, cell-based, SNU-475; in short: as §2
[9] = Cytotoxicity against human Mahlavu cells assessed as inhibition of cell proliferation after 72 hrs by sulforhodamine B assay; assay type: functional, cell-based; in short: as §2
[10] = Cytotoxicity against human FOCUS cells assessed as inhibition of cell proliferation after 72 hrs by sulforhodamine B assay; assay type: functional, cell-based; in short: as §2
[11] = test system: HepG2; test: Cytotoxicity against human HepG2 cells assessed as inhibition of cell proliferation after 72 hrs by sulforhodamine B assay; assay type: functional, cell-based; in short: as §2
[12] = Cytotoxicity against human Hep3B cells assessed as inhibition of cell proliferation after 72 hrs by sulforhodamine B assay; assay type: functional, cell-based, Hep 3B2; in short: as §2
[13] = Selectivity index, ratio of CC50 for human Huh7.5 cells to EC50 for HCV genotype 1b infected in Huh7/Rep-Feo1b cells; design: species or system Huh-7
In short: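 Selectivity index taken as the ratio of CC50 (MTS assay, parental Huh7.5 cells) to EC50 (dose-response curves at 8-10 concentrations, Huh7/Rep-Feo1b luciferase replicon, 42 h treatment).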

[14] = test system: Hepatitis C virus; test: Antiviral activity against HCV genotype 1b infected in Huh7/Rep-Feo1b cells assessed as inhibition of viral replication after 42 hrs by MTS assay; assay type: functional, organism-based, Hepacivirus hominis; conditions: Huh-7, 42 h
In short: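 Huh7/Rep-Feo1b replicon reporter cells kept in DMEM with 10% fetal calf serum and 0.5 mg/mL G418 at 37°C, 5% CO2. Cells seeded at 1x10^4 per well, dosed 8 h later and incubated 42 h with DMSO as control. Luciferase signal read relative to DMSO. EC50 derived from dose-response curves at 8-10 concentrations, mean of three independent experiments with standard deviation.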

[15] = test system: Huh-7; test: Induction of apoptosis in human HuH7 cells assessed as cleavage of PARP protein at IC50 after 72 hrs by Western blot analysis; assay type: functional, cell-based
In short: (§3)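 Cells plated in 100 mm dishes. […] Western blot probed with anti-PARP to detect cleaved PARP, with β-actin as loading control.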

[16] = test system: Mahlavu; test: Induction of apoptosis in human Mahlavu cells assessed as cleavage of PARP protein at IC50 after 72 hrs by Western blot analysis; assay type: functional, cell-based; in short: as §3
[17] = Cell cycle arrest in human Mahlavu cells assessed as accumulation at subG1/G0 phase at IC50 after 72 hrs by propidium iodide staining-based Muse cell cycle analyzer; assay type: functional

Structure (SMILES) | inhibition [3] | inhibition at 50 µM [1] [%] | CC50 at 42 h [2] [µM] | inhibition at 50 µM [4] [%] | Ratio CC50/EC50 [13] | EC50 [14] [µM] | further results
O=C(N/N=C/c1ccncc1)c1cc(-c2ccc(F)cc2F)ccc1O | 7% | 33 | > 50 | 23 |  |  | 
O=C(O)c1cc(-c2ccc(F)cc2F)ccc1O [DIFLUNISAL] |  |  |  |  |  |  | IC50 ([5]; huh-7): Not Active; Activity [6]: inactive; Activity [7]: inactive; IC50 ([8]; snu-475): Not Active; IC50 [9]: 51.7 µM; IC50 [10]: 29.8 µM; IC50 ([11]; hepg2): Not Active; IC50 ([12]; hep 3b2): Not Active
CCc1ccc(/C=N/NC(=O)c2cc(-c3ccc(F)cc3F)ccc2O)s1 | inactive | 65 | > 50 | 96 |  |  | 
O=C(N/N=C/c1cccc(Oc2ccccc2)c1)c1cc(-c2ccc(F)cc2F)ccc1O | 14% | 92 | < 50 | 99 |  |  | 
O=C(N/N=C/c1cccnc1)c1cc(-c2ccc(F)cc2F)ccc1O | 8% | 83 | > 200 | 88 | >24.7 | 8.1 | 
O=C(N/N=C/c1ccccn1)c1cc(-c2ccc(F)cc2F)ccc1O | inactive | 79 | > 100 | 90 | >25.6 | 3.9 | IC50 ([5]; Homo sapiens, Huh-7, 72 h, read-out: IC50): 10 µM; Activity [6]: Active; Activity [15]: inactive; Activity [7]: Active; IC50 ([8]; Homo sapiens, SNU-475, 72 h, read-out: IC50): 8.33 µM; IC50 [9]: 4.74 µM; IC50 [10]: 9.29 µM; IC50 ([11]; Homo sapiens, HepG2, 72 h, read-out: IC50): 10.3 µM; Activity [16]: Active; IC50 ([12]; Homo sapiens, Hep3B, 72 h, read-out: IC50): 16.2 µM; Activity [17]: Active
Cc1ccc(/C=N/NC(=O)c2cc(-c3ccc(F)cc3F)ccc2O)s1 | 8% | 64 | > 50 | 95 |  |  | 
O=C(N/N=C/c1cccc2ccccc12)c1cc(-c2ccc(F)cc2F)ccc1O | inactive | 79 | > 200 | 70 | >6.1 | 16.5 | 
O=C(N/N=C/c1ccc(C(F)(F)F)cc1)c1cc(-c2ccc(F)cc2F)ccc1O | 12% | 86 | < 50 | 99 |  |  | 
N#Cc1ccc(/C=N/NC(=O)c2cc(-c3ccc(F)cc3F)ccc2O)cc1 | inactive | 77 | > 200 | 82 | >16.9 | 11.8 | 
O=C(N/N=C/c1ccc2ccccc2c1)c1cc(-c2ccc(F)cc2F)ccc1O | inactive | 65 | > 100 | 58 |  |  | 
O=C(N/N=C/c1cccc(C(F)(F)F)c1)c1cc(-c2ccc(F)cc2F)ccc1O | 18% | 87 | < 50 | 99 |  |  | 
O=C(N/N=C/c1ccc2c(c1)OC(F)(F)O2)c1cc(-c2ccc(F)cc2F)ccc1O | inactive | 65 | < 50 | 95 |  |  | 

The next lines start with results.

inhibition [3] | Structure (SMILES) | inhibition at 50 µM [1] [%] | CC50 at 42 h [2] [µM] | inhibition at 50 µM [4] [%] | Ratio CC50/EC50 [13] | EC50 [14] [µM] | further results
inactive | O=C(N/N=C/c1ccc(Cl)c(Cl)c1)c1cc(-c2ccc(F)cc2F)ccc1O | 66 | < 50 | 95 |  |  | 
inactive | O=C(N/N=C/c1c(Cl)cccc1Cl)c1cc(-c2ccc(F)cc2F)ccc1O | 72 | < 50 | 96 |  |  | 
17% | O=C(N/N=C/c1cccs1)c1cc(-c2ccc(F)cc2F)ccc1O | 91 | > 50 | 98 | >3.2 | 15.6 | 
7% | O=C(N/N=C/c1ccccc1Cl)c1cc(-c2ccc(F)cc2F)ccc1O | 90 | < 50 | 78 |  |  | 
11% | O=C(N/N=C/c1c(F)cccc1Cl)c1cc(-c2ccc(F)cc2F)ccc1O | 83 | > 50 | 74 | >12.8 | 3.9 | 
9% | O=C(N/N=C/c1cccc(Br)c1)c1cc(-c2ccc(F)cc2F)ccc1O | 81 | < 50 | 92 |  |  | 
inactive | O=C(N/N=C/c1c(F)cccc1F)c1cc(-c2ccc(F)cc2F)ccc1O | 69 | > 100 | 72 |  |  | 

Source: ChEMBL document CHEMBL3763025, “Synthesis of novel diflunisal hydrazide-hydrazones as anti-hepatitis C virus agents and hepatocellular carcinoma inhibitors” (Eur J Med Chem, 2016)
